This is an account of results in article PMC6146385 (Acta Pharmaceutica Sinica. B, 2018).

Series [1] addresses T1, AB sulfation in HLC (SULT2A1) (Homo sapiens, UniProt Q06520).
T1 sequence (Q06520 1-285): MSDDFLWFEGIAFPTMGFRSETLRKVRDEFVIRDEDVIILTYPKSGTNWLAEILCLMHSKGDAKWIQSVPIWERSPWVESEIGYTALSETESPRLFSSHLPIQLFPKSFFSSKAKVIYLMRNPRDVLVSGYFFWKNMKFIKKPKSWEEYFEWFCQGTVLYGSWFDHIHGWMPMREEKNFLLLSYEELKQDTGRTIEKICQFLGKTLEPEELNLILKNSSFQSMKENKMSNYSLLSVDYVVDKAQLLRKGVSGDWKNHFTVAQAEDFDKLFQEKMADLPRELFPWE
The series can be described thus: Chemical inhibition of AB sulfation in HLC. It counts as biochemical. To be noted: for inhibition of AB sulfation / residual activity of AB sulfation: HLC, Fig. 2A.

Series [2] has as its target T2, SULT2A1 (Homo sapiens, UniProt Q06520).
T2 sequence (Q06520 1-285): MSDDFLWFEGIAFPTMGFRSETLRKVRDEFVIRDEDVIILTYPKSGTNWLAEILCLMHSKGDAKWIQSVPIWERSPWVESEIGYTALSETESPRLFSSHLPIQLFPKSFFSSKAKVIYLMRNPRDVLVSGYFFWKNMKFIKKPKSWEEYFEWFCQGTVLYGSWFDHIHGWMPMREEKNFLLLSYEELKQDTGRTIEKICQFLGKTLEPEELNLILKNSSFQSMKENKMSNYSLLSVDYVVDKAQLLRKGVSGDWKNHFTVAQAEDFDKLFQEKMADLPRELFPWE
Put plainly: Inhibition of AB sulfation in rhSULT2A1. It counts as biochemical.

In series [3] the target is T2, SULT2A1. Put plainly: Sulfation of AB, DHEA and bufadienolides by recombinant human SULT2A1. It counts as in vitro ADME.
Series [4] can be described thus: Sulfation kinetics and rate in pooled human liver cytosols. The following applies: human, pooled human liver cytosols (HLC), pH 7.4. It counts as in vitro ADME. In outline: (§1)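 Substrate-concentration series with pooled mixed-gender human liver cytosol or recombinant human SULTs. Buffer is 50 mmol/L potassium phosphate, pH 7.4, with DTT 8 mmol/L, MgCl2 5 mmol/L and PAPS 4 mmol/L, at 37 °C and within linear formation conditions. Sulfate is quantified by LC–MS/MS. Eadie–Hofstee plots choose the Michaelis–Menten or substrate-inhibition fit. Km, Vmax (and Ksi) come from nonlinear regression. Duplicates in three independent experiments.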

For series [5], the system named is pooled human liver cytosols (HLC). The description is as above. It counts as in vitro ADME. The essentials: as §1
Series [6] deals with SULT2A1 (sulfation). Described as above. The following applies: human, pooled human liver cytosols (HLC), pH 7.4, Km, sulfation by HLC. It counts as in vitro ADME. In outline: as §1
Series [7] addresses T3, AB sulfation in cytosol of human kidney, small intestine and brain (Homo sapiens, UniProt Q06520).
T3 sequence (Q06520 1-285): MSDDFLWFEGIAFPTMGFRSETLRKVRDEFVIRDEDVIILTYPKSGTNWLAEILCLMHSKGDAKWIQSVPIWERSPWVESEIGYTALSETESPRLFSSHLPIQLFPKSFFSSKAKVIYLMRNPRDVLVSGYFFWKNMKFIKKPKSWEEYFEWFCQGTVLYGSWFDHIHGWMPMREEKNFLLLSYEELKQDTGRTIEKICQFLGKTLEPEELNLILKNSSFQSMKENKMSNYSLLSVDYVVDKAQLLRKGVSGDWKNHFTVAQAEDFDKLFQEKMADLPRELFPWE
Put plainly: Inhibition of AB sulfation in cytosol of human kidney, small intestine and brain. It counts as biochemical. The following applies: Fig. S5.

Series [8] deals with T4, SULT1E1 (Homo sapiens, UniProt P49888).
T4 sequence (P49888 1-294): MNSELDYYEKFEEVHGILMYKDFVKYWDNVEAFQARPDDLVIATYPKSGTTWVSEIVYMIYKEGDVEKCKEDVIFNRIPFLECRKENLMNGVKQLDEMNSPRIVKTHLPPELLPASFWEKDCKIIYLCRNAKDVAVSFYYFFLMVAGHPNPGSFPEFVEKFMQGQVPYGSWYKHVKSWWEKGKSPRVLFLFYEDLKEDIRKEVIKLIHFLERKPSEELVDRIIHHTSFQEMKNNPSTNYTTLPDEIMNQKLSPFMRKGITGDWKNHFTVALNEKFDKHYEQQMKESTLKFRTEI
The series can be described thus: DHEA sulfation kinetics by recombinant SULT1E1. It counts as in vitro ADME.

Substrate in series [9]: C[C@]12CC[C@H](O)CC1=CC[C@@H]1[C@@H]2CC[C@]2(C)C(=O)CC[C@@H]12
Put plainly: DHEA sulfation kinetics by recombinant SULT1E1. It counts as in vitro ADME, human. The following applies: other: sulfation by SULT1E1; pH 7.4; 37.0 °C.

Substrate in series [10]: C[C@]12CC[C@H](O)CC1=CC[C@@H]1[C@@H]2CC[C@]2(C)C(=O)CC[C@@H]12
The series can be described thus: Sulfation of AB, DHEA and bufadienolides by recombinant human SULT2A1. It counts as in vitro ADME. The following applies: other: sulfation by SULT2A1; pH 7.4; 37.0 °C.

On to `C[C@]12CC[C@@H]3c4ccc(O)cc4CC[C@H]3[C@@H]1CCC2=O` [estrone], for which the “inhibition of AB sulfation” value in series [1] was “less than 20%”.
The same measure, in the same setting: then `Cc1cccc(Nc2ccccc2C(=O)O)c1C` [MFC, mefenamic acid], with “less than 20%”; and `CC(C)Cc1ccc(C(C)C(=O)O)cc1` (centres unmarked) [ibuprofen], with “less than 20%”.
As to `C[C@]12CC[C@H](O)CC1=CC[C@@H]1[C@@H]2CC[C@]2(C)C(=O)CC[C@@H]12` [DHEA, dehydroepiandrosterone], the IC50 in [2] came to 1640 nM; in series [1] it was 1880 nM. Further, the “residual activity of AB sulfation” value in series [1] was “less than 10%”. In addition, the microsomal CLint in [3] (human, recombinant human SULT2A1 (rhSULT2A1), pH 7.4) amounted to 2940 µL/min/mg; in series [4], 48.2 µL/min/mg; in [8] (human, recombinant human SULT1E1 (rhSULT1E1), pH 7.4), 4260 µL/min/mg. Moreover, the “kinetic model of sulfation” value is given as “substrate inhibition kinetic model” in [3] (rhSULT2A1, Eadie–Hofstee plot); “substrate inhibition kinetic model” in series [5] (HLC, Eadie–Hofstee plot); “substrate inhibition kinetic model” in series [8] (rhSULT1E1). Moreover, the values for the Ksi in series [3] (sulfation by SULT2A1), in series [5] (sulfation by HLC) and in [8] (sulfation by SULT1E1) were 2.2 ± 0.9 µmol/L, 17.2 ± 2.9 µmol/L and 2.9 ± 1.2 µmol/L, respectively. Also, the Vm in [5] (sulfation by HLC) turned out to be 0.052 ± 0.004 nmol/min/mg. The Km in series [6] came to 1.08 ± 0.17 µM. Further, the “inhibitory effect toward AB sulfation in different organs” value in series [7] is listed as “strong inhibitory effect”. In addition, in series [8] (SULT1E1 vs SULT2A1), the “CLint of SULT1E1-mediated sulfation, fold higher than for SULT2A1” value was found to be 1.5 fold. The “Km of SULT1E1-mediated sulfation, fold lower than for SULT2A1” value in series [8] (SULT1E1 vs SULT2A1) was 7.2 fold.
With `O=[N+]([O-])c1cc(Cl)c(O)c(Cl)c1` [DCNP, 2,6-dichloro-p-nitrophenol], the “inhibition of AB sulfation” value in series [1] is reported as “less than 20%”.
As to `C[C@]12CC[C@H](O)C[C@H]1CC[C@@H]1[C@@H]2CC[C@]2(C)[C@@H](c3ccc(=O)oc3)C[C@H]3O[C@]132` [RB, resibufogenin], the “sulfation rates by SULT2A1 compared with other bufadienolides” value in [3] (1, 10 and 100 µmol/L, 0.1 mg/mL protein, 60 min, Fig. S1B) is reported as “higher than those of other bufadienolides”. In addition, in series [3] (up to 100 µmol/L, SULT2A1), the “trend of sulfation rate with increasing substrate concentration” value is given as “decreasing trend”.
As to `CS(=O)(=O)Nc1ccc([N+](=O)[O-])cc1Oc1ccccc1` [nimesulide], the “inhibition of AB sulfation” value in [1] is on record as “less than 20%”.
Regarding `CC1(C)[C@@H](O)CC[C@]2(C)[C@H]3C(=O)C=C4[C@@H]5C[C@@](C)(C(=O)O)CC[C@]5(C)CC[C@@]4(C)[C@]3(C)CC[C@@H]12` [GA, glycyrrhetinic acid], the “residual activity of AB sulfation” value in series [1] is “less than 10%”. Also, the “inhibitory effect toward AB sulfation in different organs” value in series [7] is “strong inhibitory effect”.

B1: rhSULT1E1 (Homo sapiens) (protein)
chain: MNSELDYYEKFEEVHGILMYKDFVKYWDNVEAFQARPDDLVIATYPKSGTTWVSEIVYMIYKEGDVEKCKEDVIFNRIPFLECRKENLMNGVKQLDEMNSPRIVKTHLPPELLPASFWEKDCKIIYLCRNAKDVAVSFYYFFLMVAGHPNPGSFPEFVEKFMQGQVPYGSWYKHVKSWWEKGKSPRVLFLFYEDLKEDIRKEVIKLIHFLERKPSEELVDRIIHHTSFQEMKNNPSTNYTTLPDEIMNQKLSPFMRKGITGDWKNHFTVALNEKFDKHYEQQMKESTLKFRTEI
Consider B1, for which, in series [9], the Km was found to be 0.34 ± 0.13 µM, the Vmax amounted to 0.00145 µmol/min/mg and the Vmax/Km stood at 4260 µL/min/mg.

B2: rhSULT2A1 (Homo sapiens) (protein)
chain: MSDDFLWFEGIAFPTMGFRSETLRKVRDEFVIRDEDVIILTYPKSGTNWLAEILCLMHSKGDAKWIQSVPIWERSPWVESEIGYTALSETESPRLFSSHLPIQLFPKSFFSSKAKVIYLMRNPRDVLVSGYFFWKNMKFIKKPKSWEEYFEWFCQGTVLYGSWFDHIHGWMPMREEKNFLLLSYEELKQDTGRTIEKICQFLGKTLEPEELNLILKNSSFQSMKENKMSNYSLLSVDYVVDKAQLLRKGVSGDWKNHFTVAQAEDFDKLFQEKMADLPRELFPWE
On to B2, for which, in [10], the Michaelis constant (Km) came out at 2.48 ± 1.15 µM, the Vmax was found to be 0.0073 µmol/min/mg and the Vmax/Km came out at 2940 µL/min/mg.

For orientation: IC50 means the concentration that gives 50% inhibition. Low readings indicate greater potency, high ones weaker potency. What is called microsomal CLint is the capacity of the preparation to metabolise the compound, expressed as a volume cleared per time. As a reminder, the Km is the concentration of substrate that gives half-maximal velocity. The term Vmax denotes the top rate of the reaction or transport when substrate is in excess.
